# Reference: ChEMBL document CHEMBL1275486, “Kinetic characterization of VIM-7, a divergent member of the VIM metallo-beta-lactamase family” (Antimicrob Agents Chemother, 2008)
# Experiments:
# Settings in all cases: 81-11963
# [1] = tested on: CO[C@@]1(NC(=O)Cc2cccs2)C(=O)N2C(C(=O)O)=C(COC(N)=O)CS[C@@H]21; test: (§1) Ratio of Kcat to Km for Pseudomonas aeruginosa beta-lactamase VIM-2 by spectrophotometry
# Method in brief: (§2)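 Recombinant enzyme was expressed in E. coli BL21(DE3) from pET-26b and purified from the periplasm to >99%, with concentration taken from A280. Hydrolysis was followed spectrophotometrically at 25°C in 50 mM sodium cacodylate pH 7.0 with 100 μM ZnCl2 and 0.1 mg/ml BSA. Km and kcat came from initial velocity versus substrate concentration. Some Km values were taken as competitive Ki against nitrocefin reporter.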
# [2] = tested on: O=C(Cc1cccs1)N[C@@H]1C(=O)N2C(C(=O)O)=C(/C=C/c3ccc([N+](=O)[O-])cc3[N+](=O)[O-])CS[C@H]12; test: as §1; method in brief: as §2
# [3] = tested on: CC(=O)OCC1=C(C(=O)O)N2C(=O)[C@@H](NC(=O)Cc3cccs3)[C@H]2SC1; test: as §1; method in brief: as §2
# [4] = tested on: CO/N=C(\C(=O)N[C@@H]1C(=O)N2C(C(=O)O)=C(COC(N)=O)CS[C@H]12)c1ccco1; test: as §1; method in brief: as §2
# [5] = tested on: C[C@]1(Cn2ccnn2)[C@H](C(=O)O)N2C(=O)C[C@H]2S1(=O)=O; test: as §1; method in brief: as §2
# [6] = tested on: CCN1CCN(C(=O)N[C@@H](C(=O)N[C@@H]2C(=O)N3[C@@H]2SC(C)(C)[C@@H]3C(=O)O)c2ccccc2)C(=O)C1=O; test: as §1; method in brief: as §2
# [7] = tested on: CC1(C)S[C@@H]2[C@H](NC(=O)Cc3ccccc3)C(=O)N2[C@H]1C(=O)O; test: as §1; method in brief: as §2
# [8] = tested on: CO/N=C(\C(=O)N[C@@H]1C(=O)N2C(C(=O)[O-])=C(C[N+]3(C)CCCC3)CS[C@H]12)c1csc(N)n1; test: as §1; method in brief: as §2
# [9] = tested on: CC(C)(O/N=C(\C(=O)N[C@@H]1C(=O)N2C(C(=O)[O-])=C(C[n+]3ccccc3)CS[C@H]12)c1csc(N)n1)C(=O)O; test: as §1; method in brief: as §2
# [10] = tested on: CO/N=C(\C(=O)N[C@@H]1C(=O)N2C(C(=O)O)=C(COC(C)=O)CS[C@H]12)c1csc(N)n1; test: as §1; method in brief: as §2
# [11] = tested on: C[C@@H](O)[C@H]1C(=O)N2C(C(=O)O)=C(S[C@@H]3CN[C@H](C(=O)N(C)C)C3)[C@H](C)[C@H]12; test: as §1; method in brief: as §2
# [12] = tested on: O=C(O)[C@H]1/C(=C/CO)O[C@@H]2CC(=O)N21; test: as §1; method in brief: as §2
# [13] = tested on: CC1(C)[C@H](C(=O)O)N2C(=O)C[C@H]2S1(=O)=O; test: as §1; method in brief: as §2
# [14] = tested on: CC1(C)S[C@@H]2[C@H](NC(=O)C(C(=O)O)c3ccccc3)C(=O)N2[C@H]1C(=O)O; test: as §1; method in brief: as §2
# [15] = tested on: O=C(Cc1cccs1)N[C@@H]1C(=O)N2C(C(=O)[O-])=C(C[n+]3ccccc3)CS[C@H]12; test: as §1; method in brief: as §2
# [16] = tested on: CC1(C)S[C@@H]2[C@H](NC(=O)[C@H](N)c3ccccc3)C(=O)N2[C@H]1C(=O)O; test: as §1; method in brief: as §2
# [17] = tested on: CC1(C)S[C@@H]2[C@H](NC(=O)[C@H](NC(=O)N3CCNC3=O)c3ccccc3)C(=O)N2[C@H]1C(=O)O; test: as §1; method in brief: as §2
# [18] = tested on: Cc1onc(-c2ccccc2Cl)c1C(=O)N[C@@H]1C(=O)N2[C@@H]1SC(C)(C)[C@@H]2C(=O)O; test: as §1; method in brief: as §2
# [19] = tested on: C[C@@H](O)[C@H]1C(=O)N2C(C(=O)O)=C(S[C@@H]3CN[C@H](C(=O)Nc4cccc(C(=O)O)c4)C3)[C@H](C)[C@H]12; test: as §1; method in brief: as §2
# [20] = tested on: CO[C@@]1(NC(=O)C(C(=O)O)c2ccc(O)cc2)C(=O)N2C(C(=O)O)=C(CSc3nnnn3C)CO[C@@H]21; test: as §1; method in brief: as §2
# [21] = tested on: CO[C@@]1(NC(=O)Cc2cccs2)C(=O)N2C(C(=O)O)=C(COC(N)=O)CS[C@@H]21; test: (§3) Activity of Pseudomonas aeruginosa beta-lactamase VIM-2 by spectrophotometry; method in brief: as §2
# [22] = tested on: O=C(Cc1cccs1)N[C@@H]1C(=O)N2C(C(=O)O)=C(/C=C/c3ccc([N+](=O)[O-])cc3[N+](=O)[O-])CS[C@H]12; test: as §3; method in brief: as §2
# [23] = tested on: CC(=O)OCC1=C(C(=O)O)N2C(=O)[C@@H](NC(=O)Cc3cccs3)[C@H]2SC1; test: as §3; method in brief: as §2
# [24] = tested on: CO/N=C(\C(=O)N[C@@H]1C(=O)N2C(C(=O)O)=C(COC(N)=O)CS[C@H]12)c1ccco1; test: as §3; method in brief: as §2
# [25] = tested on: C[C@]1(Cn2ccnn2)[C@H](C(=O)O)N2C(=O)C[C@H]2S1(=O)=O; test: as §3; method in brief: as §2
# [26] = tested on: CCN1CCN(C(=O)N[C@@H](C(=O)N[C@@H]2C(=O)N3[C@@H]2SC(C)(C)[C@@H]3C(=O)O)c2ccccc2)C(=O)C1=O; test: as §3; method in brief: as §2
# [27] = tested on: CC1(C)S[C@@H]2[C@H](NC(=O)Cc3ccccc3)C(=O)N2[C@H]1C(=O)O; test: as §3; method in brief: as §2
# [28] = tested on: CO/N=C(\C(=O)N[C@@H]1C(=O)N2C(C(=O)[O-])=C(C[N+]3(C)CCCC3)CS[C@H]12)c1csc(N)n1; test: as §3; method in brief: as §2
# [29] = tested on: CC(C)(O/N=C(\C(=O)N[C@@H]1C(=O)N2C(C(=O)[O-])=C(C[n+]3ccccc3)CS[C@H]12)c1csc(N)n1)C(=O)O; test: as §3; method in brief: as §2
# [30] = tested on: CO/N=C(\C(=O)N[C@@H]1C(=O)N2C(C(=O)O)=C(COC(C)=O)CS[C@H]12)c1csc(N)n1; test: as §3; method in brief: as §2
# [31] = tested on: C[C@@H](O)[C@H]1C(=O)N2C(C(=O)O)=C(S[C@@H]3CN[C@H](C(=O)N(C)C)C3)[C@H](C)[C@H]12; test: as §3; method in brief: as §2
# [32] = tested on: O=C(O)[C@H]1/C(=C/CO)O[C@@H]2CC(=O)N21; test: as §3; method in brief: as §2
# [33] = tested on: CC1(C)[C@H](C(=O)O)N2C(=O)C[C@H]2S1(=O)=O; test: as §3; method in brief: as §2
# [34] = tested on: CC1(C)S[C@@H]2[C@H](NC(=O)C(C(=O)O)c3ccccc3)C(=O)N2[C@H]1C(=O)O; test: as §3; method in brief: as §2
# [35] = tested on: O=C(Cc1cccs1)N[C@@H]1C(=O)N2C(C(=O)[O-])=C(C[n+]3ccccc3)CS[C@H]12; test: as §3; method in brief: as §2
# [36] = tested on: CC1(C)S[C@@H]2[C@H](NC(=O)[C@H](N)c3ccccc3)C(=O)N2[C@H]1C(=O)O; test: as §3; method in brief: as §2
# [37] = tested on: CC1(C)S[C@@H]2[C@H](NC(=O)[C@H](NC(=O)N3CCNC3=O)c3ccccc3)C(=O)N2[C@H]1C(=O)O; test: as §3; method in brief: as §2
# [38] = tested on: C[C@H]1[C@H](NC(=O)/C(=N\OC(C)(C)C(=O)O)c2csc(N)n2)C(=O)N1S(=O)(=O)O; test: as §3; method in brief: as §2
# [39] = tested on: Cc1onc(-c2ccccc2Cl)c1C(=O)N[C@@H]1C(=O)N2[C@@H]1SC(C)(C)[C@@H]2C(=O)O; test: as §3; method in brief: as §2
# [40] = tested on: C[C@@H](O)[C@H]1C(=O)N2C(C(=O)O)=C(S[C@@H]3CN[C@H](C(=O)Nc4cccc(C(=O)O)c4)C3)[C@H](C)[C@H]12; test: as §3; method in brief: as §2
# [41] = tested on: CO[C@@]1(NC(=O)C(C(=O)O)c2ccc(O)cc2)C(=O)N2C(C(=O)O)=C(CSc3nnnn3C)CO[C@@H]21; test: as §3; method in brief: as §2
substance,measurement,setting,value
Beta-lactamase VIM-2 (Pseudomonas aeruginosa) (from UniProt Q9K2N0),kcat/Km,[1],1.2e+06 M⁻¹ s⁻¹
same,kcat/Km,[2],4.28e+07 M⁻¹ s⁻¹
same,kcat/Km,[3],1.2e+07 M⁻¹ s⁻¹
same,kcat/Km,[4],400000 M⁻¹ s⁻¹
same,kcat/Km,[5],32000 M⁻¹ s⁻¹
same,kcat/Km,[6],2.4e+06 M⁻¹ s⁻¹
same,kcat/Km,[7],4e+06 M⁻¹ s⁻¹
same,kcat/Km,[8],100000 M⁻¹ s⁻¹
same,kcat/Km,[9],50000 M⁻¹ s⁻¹
same,kcat/Km,[10],5.8e+06 M⁻¹ s⁻¹
same,kcat/Km,[11],2.5e+06 M⁻¹ s⁻¹
same,kcat/Km,[12],1100 M⁻¹ s⁻¹
same,kcat/Km,[13],72000 M⁻¹ s⁻¹
same,kcat/Km,[14],900000 M⁻¹ s⁻¹
same,kcat/Km,[15],2.8e+06 M⁻¹ s⁻¹
same,kcat/Km,[16],1.4e+06 M⁻¹ s⁻¹
same,kcat/Km,[17],1e+06 M⁻¹ s⁻¹
same,kcat/Km,[18],1.4e+06 M⁻¹ s⁻¹
same,kcat/Km,[19],22000 M⁻¹ s⁻¹
same,kcat/Km,[20],1.6e+06 M⁻¹ s⁻¹
same,Km,[21],13 µM
same,kcat,[21],15 s⁻¹
same,Km,[22],18 µM
same,kcat,[22],770 s⁻¹
same,Km,[23],11 µM
same,kcat,[23],130 s⁻¹
same,Km,[24],20 µM
same,kcat,[24],8 s⁻¹
same,Km,[25],875 µM
same,kcat,[25],28 s⁻¹
same,Km,[26],125 µM
same,kcat,[26],300 s⁻¹
same,Km,[27],70 µM
same,kcat,[27],280 s⁻¹
same,Km,[28],> 400 µM
same,kcat,[28],> 40 s⁻¹
same,Km,[29],72 µM
same,kcat,[29],3.6 s⁻¹
same,Km,[30],12 µM
same,kcat,[30],70 s⁻¹
same,Km,[31],2 µM
same,kcat,[31],5 s⁻¹
same,Km,[32],> 5000 µM
same,kcat,[32],5.4 s⁻¹
same,Km,[33],320 µM
same,kcat,[33],23 s⁻¹
same,Km,[34],205 µM
same,kcat,[34],185 s⁻¹
same,Km,[35],50 µM
same,kcat,[35],140 s⁻¹
same,Km,[36],90 µM
same,kcat,[36],125 s⁻¹
same,Km,[37],200 µM
same,kcat,[37],200 s⁻¹
same,Km,[38],> 1000 µM
same,kcat,[38],< 0.01 s⁻¹
same,Km,[39],250 µM
same,kcat,[39],350 s⁻¹
same,Km,[40],9 µM
same,kcat,[40],0.2 s⁻¹
same,Km,[41],55 µM
same,kcat,[41],90 s⁻¹
